Laboratory results as given in ChEMBL document CHEMBL1806466, “2-Amino-4-methyl-5-phenylethyl substituted-7-N-benzyl-pyrrolo[2,3-d]pyrimidines as novel antitumor antimitotic agents that also reverse tumor resistance” (Bioorg Med Chem, 2011).
Calls of active or inactive are those of the source. The calls are words filed in the database; no cut-off is given here.

How the values were obtained:
MCF7 [1] = assay: Antitumor activity against human MCF7 cells after 48 hrs by sulforhodamine B assay; format: functional; details: MCF7, 48 h
Summary of the method: (§1)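 NCI-60 screen, adherent lines: grown in RPMI 1640 with 5% FBS and 2 mM L-glutamine. Seeded at 5,000–40,000 cells/well by doubling time and preincubated 24 h at 37 °C, 5% CO2, with time-zero plates TCA-fixed. Five concentrations (10-fold or half-log) given for 48 h. Fixed with cold TCA (10% final), then SRB-stained and read at A515. GI50 is 50% reduction of net protein increase versus control.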

DU-145 = assay: Antitumor activity against human DU145 cells after 48 hrs by sulforhodamine B assay; format: functional; details: DU-145, 48 h; summary of the method: as §1
NCI-H23 = assay: Antitumor activity against human NCI-H23 cells after 48 hrs by sulforhodamine B assay; format: functional; details: NCI-H23, 48 h; summary of the method: as §1
Hs-578T = assay: Antitumor activity against human Hs578T cells after 48 hrs by sulforhodamine B assay; format: functional; summary of the method: as §1
SW-620 = assay: Antitumor activity against human SW620 cells after 48 hrs by sulforhodamine B assay; format: functional; details: SW-620, 48 h; summary of the method: as §1
MCF7 [2] = assay: Resistance factor, ratio of IC50 for drug-resistant […] human NCI/ADR cells expressing Pgp in absence of vinblastin to IC50 for drug-sensitive human MCF7 cells in presence of 50 nM vinblastin; format: functional
SNB-19 = assay: Antitumor activity against human SNB19 cells after 48 hrs by sulforhodamine B assay; format: functional; details: SNB-19, 48 h; summary of the method: as §1
T47D = assay: Antitumor activity against human T47D cells after 48 hrs by sulforhodamine B assay; format: functional
Summary of the method: (§2)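 NCI-60 panel lines grown in RPMI 1640 with 5% FBS and 2 mM L-glutamine. Cells plated at 5,000–40,000/well by doubling time, given 24 h before drug, then exposed to five concentrations for 48 h at 37 °C. Time-zero plates fixed with TCA. Cells fixed with TCA, stained with 0.4% SRB, read at 515 nm. GI50 = 50% reduction in net protein increase versus control.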

SF-268 = assay: Antitumor activity against human SF268 cells after 48 hrs by sulforhodamine B assay; format: functional; details: SF-268, 48 h; summary of the method: as §1
HOP-62 = assay: Antitumor activity against human HOP62 cells after 48 hrs by sulforhodamine B assay; format: functional; details: HOP-62, 48 h; summary of the method: as §1
SF-539 = assay: Antitumor activity against human SF539 cells after 48 hrs by sulforhodamine B assay; format: functional; details: SF-539, 48 h; summary of the method: as §1
Bos taurus = organism: Bos taurus; assay: Effect on bovine brain microtubule depolymerization assessed as decrease in absorbance at wavelength 340 nm after 15 mins
Summary of the method: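 Bovine brain tubulin purified by three assembly/disassembly cycles followed by ion exchange. Tubulin at 2.5 mg/mL […] in 1 M glutamate, pH 6.6, with 4% DMSO, preincubated with compound at 0 °C for 15 min. 0.5 mM GTP then added and samples warmed to 37 °C. A340 monitored about 60 min.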

TK-10 = assay: Antitumor activity against human TK10 cells after 48 hrs by sulforhodamine B assay; format: functional; details: TK-10, 48 h; summary of the method: as §2
COLO 205 = assay: Antitumor activity against human COLO205 cells after 48 hrs by sulforhodamine B assay; format: functional; details: COLO 205, 48 h; summary of the method: as §1
SNB-75 = assay: Antitumor activity against human SNB75 cells after 48 hrs by sulforhodamine B assay; format: functional; details: SNB-75, 48 h; summary of the method: as §1
UO-31 = assay: Antitumor activity against human UO31 cells after 48 hrs by sulforhodamine B assay; format: functional; details: UO-31, 48 h; summary of the method: as §2
ACHN = assay: Antitumor activity against human ACHN cells after 48 hrs by sulforhodamine B assay; format: functional; summary of the method: as §1
SK-MEL-2 = assay: Antitumor activity against human SK-MEL-2 cells after 48 hrs by sulforhodamine B assay; format: functional; details: SK-MEL-2, 48 h; summary of the method: as §1
Malme-3M = assay: Antitumor activity against human MALME-3M cells after 48 hrs by sulforhodamine B assay; format: functional; summary of the method: as §1
SN12C = assay: Antitumor activity against human SN12C cells after 48 hrs by sulforhodamine B assay; format: functional; summary of the method: as §1
MCF7 [3] = assay: Cytotoxic activity against drug-sensitive Pgp-, MRP1-deficient human MCF7 cells after 48 hrs by sulforhodamine B assay; details: MCF7, 48 h
A549 = assay: Antitumor activity against human A549 cells after 48 hrs by sulforhodamine B assay; format: functional; details: A549, 48 h; summary of the method: as §1
PC-3 = assay: Antitumor activity against human PC3 cells after 48 hrs by sulforhodamine B assay; format: functional; details: PC-3, 48 h; summary of the method: as §1
OVCAR-5 = assay: Antitumor activity against human OVCAR5 cells after 48 hrs by sulforhodamine B assay; format: functional; details: OVCAR-5, 48 h; summary of the method: as §1
UACC-62 = assay: Antitumor activity against human UACC62 cells after 48 hrs by sulforhodamine B assay; format: functional; details: UACC-62, 48 h; summary of the method: as §2
HCT-116 = assay: Antitumor activity against human HCT116 cells after 48 hrs by sulforhodamine B assay; format: functional; details: HCT-116, 48 h; summary of the method: as §1
MDA-MB-435 = assay: Antitumor activity against human MDA-MB-435 cells after 48 hrs by sulforhodamine B assay; format: functional; details: MDA-MB-435, 48 h; summary of the method: as §1
CAKI-1 = assay: Antitumor activity against human Caki1 cells after 48 hrs by sulforhodamine B assay; format: functional; details: CAKI-1, 48 h; summary of the method: as §1
SK-MEL-28 = assay: Antitumor activity against human SK-MEL-28 cells after 48 hrs by sulforhodamine B assay; format: functional; details: SK-MEL-28, 48 h; summary of the method: as §1
SK-MEL-5 = assay: Antitumor activity against human SK-MEL-5 cells after 48 hrs by sulforhodamine B assay; format: functional; details: SK-MEL-5, 48 h; summary of the method: as §1
KM12 = assay: Antitumor activity against human KM12 cells after 48 hrs by sulforhodamine B assay; format: functional; details: KM12, 48 h; summary of the method: as §1
[4] = Cytotoxic activity against Pgp-deficient human MCF7/VP cells expressing MRP1 after 48 hrs by sulforhodamine B assay; format: functional, cell-based
Summary of the method: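 Cells plated at ~15% confluency and allowed 24 h to attach, then exposed to varying test concentrations for 48 h. Survival by SRB binding, reported as % decrease in binding versus ethanol solvent controls, mean of three wells. For NCI/ADR, exposure with 0 or 50 nM vinblastine; for MCF-7/VP, with 0 or 1 nM vincristine.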

NCI-H460 = assay: Antitumor activity against human NCI-H460 cells after 48 hrs by sulforhodamine B assay; format: functional; details: NCI-H460, 48 h; summary of the method: as §1
EKVX = assay: Antitumor activity against human EKVX cells after 48 hrs by sulforhodamine B assay; format: functional; summary of the method: as §1

SMILES: COc1cc(CCc2cn(Cc3ccccc3)c3nc(N)nc(C)c23)c(OC)c(OC)c1OC
- GI50 (MCF7 [1]): 1.05 µM
- GI50 (DU-145): 2.5 µM
- GI50 (NCI-H23): 3.61 µM
- GI50 (Hs-578T): 2.46 µM
- GI50 (SW-620): 3.19 µM
- Ratio IC50 (MCF7 [2]): 0.29
- GI50 (SNB-19): 4.68 µM
- GI50 (T47D): 1.69 µM
- GI50 (SF-268): 4.4 µM
- GI50 (HOP-62): 3.96 µM
- GI50 (SF-539): 1.86 µM
- Activity (Bos taurus): Active
- GI50 (TK-10): 7.62 µM
- GI50 (COLO 205): 2.8 µM
- GI50 (SNB-75): 2.25 µM
- GI50 (UO-31): 5.37 µM
- GI50 (ACHN): 9.36 µM
- GI50 (SK-MEL-2): 5.09 µM
- GI50 (Malme-3M): 10.4 µM
- GI50 (SN12C): 6.86 µM
- IC50 (MCF7 [3]): 24 µM
- GI50 (A549): 5.33 µM
- GI50 (PC-3): 3.08 µM
- GI50 (OVCAR-5): 11.9 µM
- GI50 (UACC-62): 2.13 µM
- GI50 (HCT-116): 3.68 µM
- GI50 (MDA-MB-435): 0.34 µM
- GI50 (CAKI-1): 2.5 µM
- GI50 (SK-MEL-28): 4.05 µM
- GI50 (SK-MEL-5): 1.46 µM
- GI50 (KM12): 3.33 µM
- IC50 [4]: 9 µM
- GI50 (NCI-H460): 2.81 µM
- GI50 (EKVX): 7.73 µM
